{"data": "Assay results from different studies", "observed": "cell growth or viability", "note": "Lines come from different studies, so protocols differ."}
{"Structure (SMILES)": "C=C(F)C(=O)N1CCN(c2nc(OC[C@@H]3CCCN3C)nc3c2CCN(c2cccc4cccc(Cl)c24)C3)C[C@@H]1CC#N", "cell line": "SW480", "method": "ATP luminescence", "setting": "3D culture", "quantity": "IC50", "result": "> 1000 nM"}
{"Structure (SMILES)": "CC(C)c1ccccc1[C@@H]1CCCN1C1CC2(CCN(c3ccc(C(=O)NS(=O)(=O)c4ccc(NC[C@H]5CC[C@](C)(O)CC5)c([N+](=O)[O-])c4)c(Oc4cnc5[nH]ccc5c4)c3)CC2)C1", "cell line": "Toledo", "method": "ATP luminescence", "time": "48 h", "quantity": "IC50", "result": "4.6 nM"}
{"Structure (SMILES)": "COc1cc2c3c(n(CCCNC(C)C)c(=O)c2cc1OC)-c1nc2c(cc1C3=O)OCO2", "cell line": "Kasumi 1", "method": "MTS", "time": "72 h", "quantity": "IC50", "result": "432 nM"}
{"Structure (SMILES)": "O=C(NO)c1ccc(CNc2nc3cccc(-c4ccc5c(c4)OCO5)n3n2)cc1", "cell line": "A498", "method": "SRB", "quantity": "GI50", "result": "510 nM"}
{"Structure (SMILES)": "C=CC(=O)NC1CCN(c2ncc3ncnc(Nc4ccc(Oc5ccc6c(c5)ncn6C)c(C)c4)c3n2)CC1", "cell line": "GP2d", "quantity": "EC50", "result": "12300 nM"}
{"Structure (SMILES)": "C=CC(=O)N1CCN(c2nc(=O)n(-c3c(C)ccnc3C(C)C)c3nc(-c4c(O)cccc4F)c(F)cc23)[C@@H](C)C1", "cell line": "SW480", "method": "ATP luminescence", "quantity": "IC50", "result": "> 10000 nM"}
{"Structure (SMILES)": "CC1(C)CCC(CN2CCN(c3ccc(C(=O)NS(=O)(=O)c4ccc(NCC5CCOCC5)c([N+](=O)[O-])c4)c(Oc4cnc5[nH]ccc5c4)c3)CC2)=C(c2ccc(Cl)cc2)C1", "cell line": "Toledo", "method": "ATP luminescence", "time": "48 h", "quantity": "IC50", "result": "71 nM"}
{"Structure (SMILES)": "Cc1cccc(-c2[nH]c(CNc3ccccc3F)nc2-c2ccc3ncnn3c2)n1", "cell line": "MM1.S", "method": "XTT", "quantity": "IC50", "result": "~1500 nM"}
{"Structure (SMILES)": "COc1cc2c3c(n(CCCNCCO)c(=O)c2cc1OC)-c1nc2c(cc1C3=O)OCO2", "cell line": "Kasumi 1", "method": "MTS", "time": "72 h", "quantity": "IC50", "result": "530 nM"}
{"Structure (SMILES)": "CC1(CN)CCN(c2cnc3c(Sc4ccncc4Cl)n[nH]c3n2)CC1", "cell line": "HGC-27", "method": "CCK-8", "time": "96 h", "quantity": "IC50", "result": "4830 nM"}
{"Structure (SMILES)": "Nc1cccc2c1C(=O)N(C1CCC(=O)NC1=O)C2=O (stereo not drawn)", "cell line": "MM1.S", "method": "XTT", "quantity": "IC50", "result": "~300 nM"}
{"Structure (SMILES)": "Cc1noc2c1-c1ccccc1C(c1ccc(Cl)cc1)=N[C@H]2CC(N)=O", "cell line": "Kasumi 1", "method": "ATP luminescence", "time": "72 h", "quantity": "IC50", "result": "263 nM"}
